Results: ChEMBL document CHEMBL1131626 (J Med Chem, 1998)
pEC50, pKi: −log10 of the molar value. Blank lines part the entries; values can stand above or below the compound they belong to.

Assays:
[1] = target: T1, Progesterone receptor (Homo sapiens) (UniProt P06401); test: Efficacy for progesterone receptor relative to progesterone
T1 sequence (whole entry): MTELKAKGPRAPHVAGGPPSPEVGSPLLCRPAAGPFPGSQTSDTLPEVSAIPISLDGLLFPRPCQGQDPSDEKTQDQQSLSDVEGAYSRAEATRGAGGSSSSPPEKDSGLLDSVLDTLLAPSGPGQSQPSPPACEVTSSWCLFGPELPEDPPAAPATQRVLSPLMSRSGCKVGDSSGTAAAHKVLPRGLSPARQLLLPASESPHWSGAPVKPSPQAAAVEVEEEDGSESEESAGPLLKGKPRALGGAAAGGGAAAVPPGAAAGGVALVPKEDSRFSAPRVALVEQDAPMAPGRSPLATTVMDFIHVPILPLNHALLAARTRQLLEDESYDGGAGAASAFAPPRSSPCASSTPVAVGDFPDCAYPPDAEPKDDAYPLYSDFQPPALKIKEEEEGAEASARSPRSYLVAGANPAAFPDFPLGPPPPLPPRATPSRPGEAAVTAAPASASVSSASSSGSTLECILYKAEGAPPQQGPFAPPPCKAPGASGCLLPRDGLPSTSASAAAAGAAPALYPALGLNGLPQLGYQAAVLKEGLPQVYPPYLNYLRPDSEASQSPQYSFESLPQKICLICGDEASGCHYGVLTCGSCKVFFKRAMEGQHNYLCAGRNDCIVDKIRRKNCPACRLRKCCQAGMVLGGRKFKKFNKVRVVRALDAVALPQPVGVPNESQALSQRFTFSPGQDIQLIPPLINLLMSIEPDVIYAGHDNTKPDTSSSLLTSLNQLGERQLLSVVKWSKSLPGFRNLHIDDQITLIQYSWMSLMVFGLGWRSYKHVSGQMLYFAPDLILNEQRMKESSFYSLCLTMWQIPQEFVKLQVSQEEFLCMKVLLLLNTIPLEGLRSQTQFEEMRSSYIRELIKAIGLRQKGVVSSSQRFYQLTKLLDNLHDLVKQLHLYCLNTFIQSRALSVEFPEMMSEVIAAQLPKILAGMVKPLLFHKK

Glucocorticoid receptor = target: T2, Glucocorticoid receptor (Homo sapiens, UniProt P04150); test: Binding affinity for baculovirus-expressed human glucocorticoid receptor
T2 sequence (P04150 whole entry): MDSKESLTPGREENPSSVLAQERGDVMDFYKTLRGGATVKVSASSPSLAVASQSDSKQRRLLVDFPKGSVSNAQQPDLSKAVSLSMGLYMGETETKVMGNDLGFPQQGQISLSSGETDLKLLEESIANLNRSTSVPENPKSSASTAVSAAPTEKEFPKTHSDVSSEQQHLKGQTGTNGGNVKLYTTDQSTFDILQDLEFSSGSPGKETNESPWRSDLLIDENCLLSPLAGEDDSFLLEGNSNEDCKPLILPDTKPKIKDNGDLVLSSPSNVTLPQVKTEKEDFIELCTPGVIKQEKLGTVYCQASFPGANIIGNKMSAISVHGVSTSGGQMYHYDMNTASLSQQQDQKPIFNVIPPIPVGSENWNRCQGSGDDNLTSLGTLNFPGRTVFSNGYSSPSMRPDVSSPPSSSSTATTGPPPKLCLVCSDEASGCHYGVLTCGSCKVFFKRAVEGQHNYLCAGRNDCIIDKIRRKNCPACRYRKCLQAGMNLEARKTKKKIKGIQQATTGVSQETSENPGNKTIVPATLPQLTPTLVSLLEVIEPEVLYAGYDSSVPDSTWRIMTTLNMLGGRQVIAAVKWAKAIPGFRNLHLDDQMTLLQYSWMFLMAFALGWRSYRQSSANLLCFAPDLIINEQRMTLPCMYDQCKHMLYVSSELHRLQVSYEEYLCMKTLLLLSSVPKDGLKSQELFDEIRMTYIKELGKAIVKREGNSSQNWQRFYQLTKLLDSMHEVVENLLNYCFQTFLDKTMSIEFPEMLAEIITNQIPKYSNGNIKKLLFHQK

[2] = target: T3, Progesterone receptor (Rattus norvegicus) (UniProt Q63449); test: Fold induction as increase in BrdU labeling index over estrone treatment alone in lobular-aveolar rat mammary buds by progestin treatment at 3 mg/kg; assay type: functional, organism-based; design: dose 3 mg/kg
T3 sequence (whole entry): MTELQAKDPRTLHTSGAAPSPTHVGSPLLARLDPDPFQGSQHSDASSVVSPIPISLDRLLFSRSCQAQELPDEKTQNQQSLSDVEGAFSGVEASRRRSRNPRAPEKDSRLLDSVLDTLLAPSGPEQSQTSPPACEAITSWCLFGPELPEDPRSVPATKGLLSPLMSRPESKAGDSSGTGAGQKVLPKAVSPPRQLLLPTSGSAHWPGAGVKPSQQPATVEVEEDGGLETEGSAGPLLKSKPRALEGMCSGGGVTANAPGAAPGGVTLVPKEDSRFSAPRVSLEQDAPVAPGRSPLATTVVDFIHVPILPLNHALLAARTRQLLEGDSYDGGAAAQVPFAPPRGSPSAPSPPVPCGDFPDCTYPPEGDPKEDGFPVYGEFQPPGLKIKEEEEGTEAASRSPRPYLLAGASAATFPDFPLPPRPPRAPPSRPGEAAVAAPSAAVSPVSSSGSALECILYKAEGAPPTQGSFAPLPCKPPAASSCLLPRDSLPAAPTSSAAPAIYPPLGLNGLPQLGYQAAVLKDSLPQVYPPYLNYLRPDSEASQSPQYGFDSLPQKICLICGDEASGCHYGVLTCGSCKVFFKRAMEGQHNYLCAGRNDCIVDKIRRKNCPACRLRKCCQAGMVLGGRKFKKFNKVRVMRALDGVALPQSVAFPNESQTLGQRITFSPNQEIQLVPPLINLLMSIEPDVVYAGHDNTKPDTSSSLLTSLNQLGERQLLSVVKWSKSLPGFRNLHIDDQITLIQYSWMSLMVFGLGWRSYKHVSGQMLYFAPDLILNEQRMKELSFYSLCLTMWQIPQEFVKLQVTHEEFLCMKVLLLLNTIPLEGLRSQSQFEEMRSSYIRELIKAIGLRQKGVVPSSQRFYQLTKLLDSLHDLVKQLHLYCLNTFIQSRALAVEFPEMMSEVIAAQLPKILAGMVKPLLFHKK
How it was run: (§1)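 Ovariectomized Sprague-Dawley rats, 4-5 weeks old, groups of 4-5, given estrone 10 µg sc plus oral compound in corn oil (0.5 mL) for 3 days. On day 4, BrdU 200 mg/kg ip; mammary glands taken 3 h later. Frozen sections stained with anti-BrdU/FITC. Labeling index = labeled/lobular area, averaged over 12 fields per gland, as fold over estrone alone.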

[3] = target: T3, Progesterone receptor (Rattus norvegicus); test: Fold induction as increase in BrdU labeling index over estrone treatment alone in lobular-aveolar rat mammary buds by progestin treatment; assay type: functional; how it was run: as §1
Progesterone receptor [4] = target: T4, Progesterone receptor (Homo sapiens, UniProt P06401); test: Effective concentration for half-maximal activation of human progesterone receptor expressed in CV-1 cells; assay type: cell-based
T4 sequence (P06401 whole entry): T1 sequence (whole entry)

Progesterone receptor [5] = target: T4, Progesterone receptor; test: Binding affinity for baculovirus-expressed human progesterone receptor isoform A
[6] = target: T5, Progesterone receptor (Mus musculus) (UniProt Q00175); test: Effect on pregnancy in mice as percent pregnant at 3 mg/mouse dose with simultaneous 0.5 mg RU-486 dose; assay type: functional
T5 sequence (whole entry): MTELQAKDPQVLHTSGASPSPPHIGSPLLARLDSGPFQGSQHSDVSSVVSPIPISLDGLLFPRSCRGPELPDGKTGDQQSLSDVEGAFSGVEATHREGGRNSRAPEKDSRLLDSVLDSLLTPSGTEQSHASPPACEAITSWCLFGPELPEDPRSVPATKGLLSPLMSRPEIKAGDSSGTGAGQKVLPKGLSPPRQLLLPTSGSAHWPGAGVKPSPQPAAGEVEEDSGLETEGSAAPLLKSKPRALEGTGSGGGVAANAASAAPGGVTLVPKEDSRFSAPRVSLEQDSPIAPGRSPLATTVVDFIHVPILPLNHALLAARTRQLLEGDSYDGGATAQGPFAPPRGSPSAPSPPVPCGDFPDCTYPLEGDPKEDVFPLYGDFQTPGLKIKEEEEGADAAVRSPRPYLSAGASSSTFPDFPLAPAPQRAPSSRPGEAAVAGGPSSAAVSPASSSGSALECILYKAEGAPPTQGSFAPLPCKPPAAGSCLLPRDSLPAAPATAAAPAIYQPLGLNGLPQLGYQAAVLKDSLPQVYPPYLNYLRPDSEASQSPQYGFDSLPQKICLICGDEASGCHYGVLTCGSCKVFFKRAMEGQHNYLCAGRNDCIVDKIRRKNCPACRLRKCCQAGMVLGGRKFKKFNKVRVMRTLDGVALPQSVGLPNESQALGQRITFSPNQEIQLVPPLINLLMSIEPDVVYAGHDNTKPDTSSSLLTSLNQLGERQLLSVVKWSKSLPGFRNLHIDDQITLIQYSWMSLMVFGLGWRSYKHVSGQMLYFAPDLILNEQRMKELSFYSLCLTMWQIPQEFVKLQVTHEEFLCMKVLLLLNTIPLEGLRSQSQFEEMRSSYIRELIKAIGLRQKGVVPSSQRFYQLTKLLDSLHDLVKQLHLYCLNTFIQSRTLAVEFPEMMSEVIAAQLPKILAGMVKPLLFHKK
How it was run: (§2)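 Mature virgin ICR mice, 10-12 weeks old, mated overnight; vaginal plug marks day 1. Oral RU486 0.5 mg (~15 mg/kg), alone or with test compound (mg/mouse), on days 2-4. Compounds in ethanol diluted with corn oil, 0.1 mL. Oil controls. Necropsy on day 8 to count corpora lutea and implantation sites and to score pregnancy. Student t-test.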

[7] = target: T5, Progesterone receptor (Mus musculus); test: Effect on pregnancy in mice as number pregnant/mated at 1 mg/mouse dose with simultaneous 0.5 mg RU-486 dose; out of 10; assay type: functional; how it was run: as §2
[8] = target: T5, Progesterone receptor (Mus musculus); test: Effect on pregnancy in mice as corpora lutea at 3 mg/mouse dose with simultaneous 0.5 mg RU-486 dose; assay type: functional, organism-based; how it was run: as §2
[9] = target: T5, Progesterone receptor (Mus musculus); test: Effect on pregnancy in mice as implantation at 1 mg/mouse dose with simultaneous 0.5 mg RU-486 dose; assay type: functional; how it was run: as §2
[10] = target: T5, Progesterone receptor (Mus musculus); test: Effect on pregnancy in mice as number pregnant/mated at 3 mg/mouse dose with simultaneous 0.5 mg RU-486 dose; out of 10; assay type: functional; how it was run: as §2
[11] = target: T5, Progesterone receptor (Mus musculus); test: Effect on pregnancy in mice as implantation at 3 mg/mouse dose with simultaneous 0.5 mg RU-486 dose; assay type: functional; how it was run: as §2
[12] = target: T5, Progesterone receptor (Mus musculus); test: Effect on pregnancy in mice as corpora lutea at 1 mg/mouse dose with simultaneous 0.5 mg RU-486 dose; assay type: functional, organism-based; how it was run: as §2
[13] = target: T5, Progesterone receptor (Mus musculus); test: Effect on pregnancy in mice as percent pregnant at 1 mg/mouse dose with simultaneous 0.5 mg RU-486 dose; assay type: functional; how it was run: as §2

- Efficacy [1]: 95
- pKi (Glucocorticoid receptor): 8.20
Structure (SMILES): CC1=CC(C)(C)Nc2ccc3c(c21)C(c1cccc(Cl)c1)Oc1ccc(Cl)cc1-3 (racemic)

- pKi (Glucocorticoid receptor): 6.68
Structure (SMILES): CC1=CC(C)(C)Nc2ccc3c(c21)C(c1ccc(Cl)c(C)c1)Oc1ccc(F)cc1-3 (racemic) [listing 1 of 2 here]

- Efficacy [1]: 125
- Fold induction [2]: 3.6
Structure (SMILES): CC1=CC(C)(C)Nc2ccc3c(c21)C(c1cccc(Cl)c1)Oc1ccc(F)cc1-3 (single isomer, unassigned; (-)) [listing 1 of 2 here]

- pKi (Glucocorticoid receptor): 6.88
Structure (SMILES): CC1=CC(C)(C)Nc2ccc3c(c21)C(c1cccc(Cl)c1)Oc1ccc(F)cc1-3 (racemic) [listing 1 of 2 here]

- Efficacy [1]: 97
Structure (SMILES): CC1=CC(C)(C)Nc2ccc3c(c21)C(c1ccc(Cl)c(C)c1)Oc1ccc(F)cc1-3 (racemic) [listing 2 of 2 here]

- Efficacy [1]: 43
Structure (SMILES): CC1=CC(C)(C)Nc2ccc3c(c21)C(c1ccc(Cl)c(C)c1)Oc1ccc(F)cc1-3 (stereo in doubt) [listing 1 of 2 here]

- Efficacy [1]: 99
- Fold induction [2]: 2.5
Structure (SMILES): CC1=CC(C)(C)Nc2ccc3c(c21)C(c1ccc(Cl)c(C)c1)Oc1ccc(F)cc1-3 (single isomer, unassigned; (-)) [listing 1 of 2 here]

- Efficacy [1]: 73
- pKi (Glucocorticoid receptor): 7.85
Structure (SMILES): CC1=CC(C)(C)Nc2ccc3c(c21)C(c1ccc(Cl)c(C)c1)Oc1ccc(Cl)cc1-3 (racemic)

- Efficacy [1]: 83
Structure (SMILES): CC1=CC(C)(C)Nc2ccc3c(c21)C(c1cccc(Cl)c1)Oc1ccc(F)cc1-3 (single isomer, unassigned; (+)) [listing 1 of 2 here]

- Fold induction [3]: 1
- Fold induction [2]: 24
Structure (SMILES): C[C@]12CC[C@@H]3c4ccc(O)cc4CC[C@H]3[C@@H]1CCC2=O

- pEC50 (Progesterone receptor [4]): 8.62
- pKi (Progesterone receptor [5]): 9.40
Structure (SMILES): CC1=CC(C)(C)Nc2ccc3c(c21)C(c1ccc(Cl)c(C)c1)Oc1ccc(F)cc1-3 (single isomer, unassigned; (-)) [listing 2 of 2 here]

- pEC50 (Progesterone receptor [4]): 6.87
- pKi (Progesterone receptor [5]): 7.52
Structure (SMILES): CC1=CC(C)(C)Nc2ccc3c(c21)C(c1cccc(Cl)c1)Oc1ccc(F)cc1-3 (single isomer, unassigned; (+)) [listing 2 of 2 here]

- pEC50 (Progesterone receptor [4]): 8.89
- pKi (Progesterone receptor [5]): 10.00
Structure (SMILES): CC1=CC(C)(C)Nc2ccc3c(c21)C(c1cccc(Cl)c1)Oc1ccc(F)cc1-3 (single isomer, unassigned; (-)) [listing 2 of 2 here]

- Pregnant [6]: 50%
- No. pregnant/mated [7]: 3
- Corpora lutea [8]: 13.8
- Implants [9]: 2.2
- No. pregnant/mated [10]: 5
- Implants [11]: 6.6
- Corpora lutea [12]: 13
- Pregnant [13]: 30%
Structure (SMILES): CC#C[C@]1(O)CC[C@H]2[C@@H]3CCC4=CC(=O)CCC4=C3[C@@H](c3ccc(N(C)C)cc3)C[C@@]21C.CC1=CC(C)(C)Nc2ccc3c(c21)C(c1ccc(Cl)c(C)c1)Oc1ccc(F)cc1-3

- pEC50 (Progesterone receptor [4]): 6.83
- pKi (Progesterone receptor [5]): 7.22
Structure (SMILES): CC1=CC(C)(C)Nc2ccc3c(c21)C(c1ccc(Cl)c(C)c1)Oc1ccc(F)cc1-3 (stereo in doubt) [listing 2 of 2 here]

- Efficacy [1]: 117
Structure (SMILES): CC1=CC(C)(C)Nc2ccc3c(c21)C(c1cccc(Cl)c1)Oc1ccc(F)cc1-3 (racemic) [listing 2 of 2 here]
